Activity calls are given as the source filed them. The calls are words filed in the database; no cut-off is given here.
Legend:
Calu-6 [1] = experiment: Cytotoxicity against human Calu6 cells expressing VIPR1 up to 10 uM in presence of 2% serum; type: functional, cell-based
In short: (§1)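 Cell proliferation in H727, H1299 and Calu6 lines, chosen for high VIPR1 expression. Medium held 2% serum to limit albumin sequestration. Compounds were tested at concentrations up to 10 µM.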

NCI-H1299 [2] = experiment: Cytotoxicity against human NCI-H1299 cells expressing VIPR1 up to 10 uM in presence of 2% serum; type: functional, cell-based; in short: as §1
NCI-H727 [3] = experiment: Cytotoxicity against human NCI-H727 cells expressing VIPR1 up to 10 uM in presence of 2% serum; type: functional, cell-based; in short: as §1
[4] = biological target: T1, Vasoactive intestinal polypeptide receptor 1 (Rattus norvegicus) (UniProt P30083); experiment: Displacement of [125I]VIP from vasoactive intestinal peptide receptor 1 in rat RKE cell membrane after 3 hrs by TopCount assay; type: cell membranes
T1 sequence (whole entry): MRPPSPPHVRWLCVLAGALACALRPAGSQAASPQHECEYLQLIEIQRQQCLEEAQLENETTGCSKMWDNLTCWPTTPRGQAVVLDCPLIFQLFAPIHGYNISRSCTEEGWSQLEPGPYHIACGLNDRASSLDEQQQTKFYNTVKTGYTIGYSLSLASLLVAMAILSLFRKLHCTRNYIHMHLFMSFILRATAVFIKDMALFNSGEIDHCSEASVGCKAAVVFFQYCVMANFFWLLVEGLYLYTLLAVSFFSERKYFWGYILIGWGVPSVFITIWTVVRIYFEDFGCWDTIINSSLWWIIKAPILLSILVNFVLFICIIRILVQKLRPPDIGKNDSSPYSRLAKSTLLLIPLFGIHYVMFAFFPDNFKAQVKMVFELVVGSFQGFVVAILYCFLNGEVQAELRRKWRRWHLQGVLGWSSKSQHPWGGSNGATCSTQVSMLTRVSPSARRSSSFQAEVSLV
In short: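 Membranes from RKE-VIPR cells, 5 µg/well final, preincubated 10 min at room temperature with wheat germ agglutinin-coated PVT beads in 50 mM HEPES, 5 mM MgCl2, 1 mM CaCl2, 0.1% BSA. IC50 taken from a four-parameter logistic fit after subtracting nonspecific binding, defined with excess VIP.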

[5] = biological target: T2, Vasoactive intestinal polypeptide receptor 1 (Rattus norvegicus, UniProt P30083); experiment: Antagonist activity at vasoactive intestinal peptide receptor 1 in rat RKE cells assessed as inhibition of VIP-induced intracellular cAMP accumulation incubated for 15 mins prior to VIP-stimulation measured after 30 mins by HTRF assay
T2 sequence (P30083 whole entry): T1 sequence (whole entry)

Calu-6 [6] = experiment: Cytotoxicity against human Calu6 cells expressing VIPR1 in presence of 2% serum; type: functional, cell-based; in short: as §1
NCI-H1299 [7] = experiment: Cytotoxicity against human NCI-H1299 cells expressing VIPR1 in presence of 2% serum; type: functional, cell-based; in short: as §1
NCI-H727 [8] = experiment: Cytotoxicity against human NCI-H727 cells expressing VIPR1 in presence of 2% serum; type: functional, cell-based; in short: as §1

Row | SMILES | Activity (Calu-6 [1]) | Activity (NCI-H1299 [2]) | Activity (NCI-H727 [3]) | Activity [4] | IC50 [5] [nM] | Activity (Calu-6 [6]) | Activity (NCI-H1299 [7]) | Activity (NCI-H727 [8])
1 | Cc1ccc(-c2cc(C(C)(C)C)cc(C(C)C)c2CO)cc1 | inactive | inactive | inactive | Active | 300 | – | – | –
2 | COc1ccc(CCC(=O)Nc2sc3c(c2C#N)CCCC3)cc1 | – | – | – | Active | 410 | inactive | inactive | inactive
3 | Cc1cccc(-c2cc(C(C)(C)C)cc(C(C)C)c2CO)c1 | inactive | inactive | inactive | Active | 240 | – | – | –
4 | CCC(=O)Nc1sc2c(c1C#N)CCCC2 | – | – | – | Active | 12000 | inactive | inactive | inactive
5 | COc1cccc(CCC(=O)Nc2sc3c(c2C#N)CCCC3)c1 | – | – | – | Active | 610 | inactive | inactive | inactive
6 | CC(C)c1cc(C(C)(C)C)cc(-c2cccc(C(F)(F)F)c2)c1CO | inactive | inactive | inactive | Active | > 50000 | – | – | –
7 | CC(=O)Nc1sc2c(c1C#N)CCCC2 | – | – | – | Active | 13000 | inactive | inactive | inactive
8 | COc1ccc(-c2cc(C(C)(C)C)cc(C(C)C)c2CO)cc1 | inactive | inactive | inactive | Active | 1300 | – | – | –
9 | CC(C)c1cc(C(C)(C)C)cc(-c2ccccc2-c2ccccc2)c1CO | inactive | inactive | inactive | Active | 3200 | – | – | –
10 | N#Cc1c(NC(=O)C2CCCCC2)sc2c1CCCC2 | – | – | – | Active | 470 | inactive | inactive | inactive
11 | Cc1ccccc1CCC(=O)Nc1sc2c(c1C#N)CCCC2 | – | – | – | Active | 11000 | inactive | inactive | inactive
12 | N#Cc1c(NC(=O)Cc2ccccc2)sc2c1CCCC2 | – | – | – | Active | 1600 | inactive | inactive | inactive
13 | N#Cc1c(NC(=O)CCc2ccccc2)sc2c1CCCC2 | – | – | – | Active | 290 | inactive | inactive | inactive
14 | N#Cc1c(NC(=O)C2Cc3ccccc3C2)sc2c1CCCC2 | – | – | – | Active | 17000 | inactive | inactive | inactive
15 | CC(C)c1cc(C(C)(C)C)cc(-c2cccc(N(C)C)c2)c1CO | inactive | inactive | inactive | Active | 310 | – | – | –
16 | N#Cc1c(NC(=O)C2CCC2)sc2c1CCCC2 | – | – | – | Active | 1800 | inactive | inactive | inactive
17 | CC(C)c1cc(C(C)(C)C)cc(-c2ccc(-c3ccccc3)cc2)c1CO | inactive | inactive | inactive | Active | 680 | – | – | –
18 | Cc1ccc(-c2cc(C(C)(C)C)cc(C(C)C)c2CO)cc1C | inactive | inactive | inactive | Active | 81 | – | – | –
19 | N#Cc1c(NC(=O)C2CC2)sc2c1CCCC2 | – | – | – | Active | 2700 | inactive | inactive | inactive
20 | Cc1ccc(CCC(=O)Nc2sc3c(c2C#N)CCCC3)cc1 | – | – | – | Active | 480 | inactive | inactive | inactive

Row | SMILES | Activity (Calu-6 [1]) | Activity (NCI-H1299 [2]) | Activity (NCI-H727 [3]) | Activity [4] | IC50 [5] [nM] | Activity (Calu-6 [6]) | Activity (NCI-H1299 [7]) | Activity (NCI-H727 [8])
21 | CC(C)c1cc(C(C)(C)C)cc(-c2cccc(Cl)c2)c1CO | inactive | inactive | inactive | Active | 100 | – | – | –
22 | COc1ccccc1-c1cc(C(C)(C)C)cc(C(C)C)c1CO | inactive | inactive | inactive | Active | 820 | – | – | –
23 | N#Cc1c(NC(=O)COc2ccccc2)sc2c1CCCC2 | – | – | – | Active | 9100 | inactive | inactive | inactive
24 | COc1cccc(-c2cc(C(C)(C)C)cc(C(C)C)c2CO)c1 | inactive | inactive | inactive | Active | 200 | – | – | –
25 | CSc1cccc(-c2cc(C(C)(C)C)cc(C(C)C)c2CO)c1 | inactive | inactive | inactive | Active | 170 | – | – | –
26 | N#Cc1c(NC(=O)CCc2ccc(Cl)cc2)sc2c1CCCC2 | – | – | – | Active | 1200 | inactive | inactive | inactive
27 | CC(C)c1cc(C(C)(C)C)cc(-c2cccc(C#N)c2)c1CO | inactive | inactive | inactive | Active | > 50000 | – | – | –
28 | N#Cc1c(NC(=O)CC2Cc3ccccc3O2)sc2c1CCCC2 (stereo not given) | – | – | – | Active | 3800 | inactive | inactive | inactive
29 | CC(C)c1cc(C(C)(C)C)cc(-c2cccc(-c3ccccc3)c2)c1CO | inactive | inactive | inactive | Active | 210 | – | – | –
30 | N#Cc1c(NC(=O)C2CCc3ccccc3C2)sc2c1CCCC2 (stereo not given) | – | – | – | Active | 12000 | inactive | inactive | inactive
31 | N#Cc1c(NC(=O)Cc2cc3ccccc3[nH]2)sc2c1CCCC2 | – | – | – | Active | 50000 | inactive | inactive | inactive
32 | CC(C)C(=O)Nc1sc2c(c1C#N)CCCC2 | – | – | – | Active | 3400 | inactive | inactive | inactive
33 | N#Cc1c(NC(=O)Cc2cc3ccccc3s2)sc2c1CCCC2 | – | – | – | Active | 1900 | inactive | inactive | inactive
34 | Cc1cccc(CCC(=O)Nc2sc3c(c2C#N)CCCC3)c1 | – | – | – | Active | 750 | inactive | inactive | inactive
35 | N#Cc1c(NC(=O)C2CCCC2)sc2c1CCCC2 | – | – | – | Active | 470 | inactive | inactive | inactive
36 | CC(C)CC(=O)Nc1sc2c(c1C#N)CCCC2 | – | – | – | Active | 1900 | inactive | inactive | inactive
37 | CC(C)c1cc(C(C)(C)C)cc(-c2ccccc2)c1CO | inactive | inactive | inactive | Active | 390 | – | – | –
38 | CC(C)c1cc(C(C)(C)C)cc(-c2cccc3ccccc23)c1CO | inactive | inactive | inactive | Active | 180 | – | – | –
39 | Cc1ccccc1-c1cc(C(C)(C)C)cc(C(C)C)c1CO | inactive | inactive | inactive | Active | > 50000 | – | – | –
40 | CC(C)c1cc(C(C)(C)C)cc(-c2ccc(Cl)cc2)c1CO | inactive | inactive | inactive | Active | 290 | – | – | –

Reference: ChEMBL document CHEMBL1955783, “Identification and optimization of small molecule antagonists of vasoactive intestinal peptide receptor-1 (VIPR1)” (Bioorg Med Chem Lett, 2012)
